Test results: article PMC5099076 (Journal of medicinal chemistry, 2015)

How the values were obtained:
PIF pocket of PDK1 = target: T1, PIF pocket of PDK1 (Homo sapiens, UniProt O15530); assay: Fluorescence polarization; assay type: binding
T1 sequence (O15530 1-556): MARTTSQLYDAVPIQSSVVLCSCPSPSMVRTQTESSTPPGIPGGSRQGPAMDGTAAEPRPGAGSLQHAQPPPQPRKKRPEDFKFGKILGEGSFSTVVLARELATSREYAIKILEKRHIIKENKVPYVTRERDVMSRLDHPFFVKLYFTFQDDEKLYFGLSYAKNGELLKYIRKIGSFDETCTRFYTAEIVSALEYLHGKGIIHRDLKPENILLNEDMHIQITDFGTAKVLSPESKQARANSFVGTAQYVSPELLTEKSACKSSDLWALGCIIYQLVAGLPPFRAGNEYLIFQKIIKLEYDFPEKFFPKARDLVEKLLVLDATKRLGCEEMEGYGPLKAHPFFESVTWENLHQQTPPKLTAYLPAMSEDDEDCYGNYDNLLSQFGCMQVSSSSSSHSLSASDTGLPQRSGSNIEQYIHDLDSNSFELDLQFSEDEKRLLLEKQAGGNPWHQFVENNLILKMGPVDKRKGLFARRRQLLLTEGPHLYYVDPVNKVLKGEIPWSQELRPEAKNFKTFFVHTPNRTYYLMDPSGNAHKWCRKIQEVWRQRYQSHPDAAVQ

cruzain = assay: Cruzain assay; assay type: biochemical; settings: unrelated enzyme, test for aggregation-based mechanism
In short: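 Test compound preincubated 5 min with 0.8 nM cruzain in 100 mM sodium acetate, pH 5.5, 5 mM DTT, with 0.01% Triton X-100 added where indicated. Reaction started with Z-FR-AMC; final 0.4 nM cruzain, 2.5 μM substrate, 0.5% DMSO. Fluorescence increase (ex 355/em 460 nm) recorded over 5 min. Run in duplicate; DMSO-only controls.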

Dynamic light scattering = assay type: physicochemical; settings: under assay conditions
In short: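 Concentrated DMSO stocks of test compound diluted in assay buffer to a final 3.2% DMSO. Light scattering read with a 55 mW laser at 826.6 nm, 100% laser power, detector at 90°. Single-point measurements reported.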

PDK1 = target: T2, PDK1 (Homo sapiens, UniProt O15530); assay type: biochemical; settings: short peptide substrate, in vitro
T2 sequence (O15530 1-556): T1 sequence (O15530 1-556)

| Structure (SMILES) | Binding to PDK1 (in words) (PIF pocket of PDK1; FP competitive binding assay) | Nonspecific inhibition of cruzain (cruzain) | Formation of colloidal aggregates (Dynamic light scattering) | LE (ligand efficiency) (PIF pocket of PDK1; binding energy (ΔG, kcal/mol) per non-hydrogen atom) | Maximal stimulation of PDK1 activity (PDK1) |
| --- | --- | --- | --- | --- | --- |
| O=C(O)C/C(=C/c1cccc(C(F)(F)F)c1)c1nc2ccccc2o1 [compound 2] | negligible |  |  |  |  |
| Cc1ccc(OCCSc2nc3ccccc3n2CC(=O)O)c(C)c1 [compound 1] |  | nor did either compound nonspecifically inhibit | Neither compound formed colloidal aggregates | 0.25 kcal/mol per non-hydrogen atom | ~ 1.8 fold |
| O=P(O)(O)[C@H](NC[C@@H]1CCCc2ccccc21)c1ccc(F)cc1 [compound 3] |  | nor did either compound nonspecifically inhibit | Neither compound formed colloidal aggregates |  | ~ 1.8 fold |
